In ChEMBL document CHEMBL1821696, “Substitution of the phosphonic acid and hydroxamic acid functionalities of the DXR inhibitor FR900098: an attempt to improve the activity against Mycobacterium tuberculosis” (Bioorg Med Chem Lett, 2011):
In brackets after ≈: the same amount, converted by molar mass.

Assays:
[1] = biological target: T1, 1-deoxy-D-xylulose 5-phosphate reductoisomerase (Mycobacterium tuberculosis) (UniProt P9WNS1); assay: Inhibition of Mycobacterium tuberculosis DXR assessed as reduction of 1-deoxy-D-xylulose 5-phosphate into 2-C-methyl-D-erythritol-4-phosphate at 100 uM measured for every 5 secs upto 500 secs by spectrophotometry analysis
T1 sequence (whole entry): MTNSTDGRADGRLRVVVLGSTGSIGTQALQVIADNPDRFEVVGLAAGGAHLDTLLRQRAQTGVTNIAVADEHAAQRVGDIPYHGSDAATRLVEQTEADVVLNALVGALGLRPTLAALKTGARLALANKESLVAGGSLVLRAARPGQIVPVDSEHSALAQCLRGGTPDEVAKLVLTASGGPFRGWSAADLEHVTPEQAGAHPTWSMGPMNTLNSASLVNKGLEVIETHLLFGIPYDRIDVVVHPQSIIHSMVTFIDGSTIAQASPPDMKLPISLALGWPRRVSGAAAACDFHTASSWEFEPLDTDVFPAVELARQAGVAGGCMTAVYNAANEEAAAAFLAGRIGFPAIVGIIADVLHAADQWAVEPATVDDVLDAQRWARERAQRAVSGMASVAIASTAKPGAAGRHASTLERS
How it was run: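 MtDXR reaction in 50 mM HEPES-NaOH pH 7.5, 100 mM NaCl, 1.5 mM MnCl2, 0.2 mM NADPH, 0.2 mM DXP and a single inhibitor concentration. Started by adding DXP and run at 22 °C. NADPH consumption read as A340 every 5 s for 500 s. Initial velocity from the linear slope gives % inhibition relative to the uninhibited reaction.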

[2] = test system: Mycobacterium tuberculosis; assay: Antimycobacterial activity against Mycobacterium tuberculosis by whole-cell assay; format: functional
[3] = biological target: T2, 1-deoxy-D-xylulose 5-phosphate reductoisomerase (Mycobacterium tuberculosis, UniProt P9WNS1); assay: Inhibition of Mycobacterium tuberculosis DXR assessed as reduction of 1-deoxy-D-xylulose 5-phosphate into 2-C-methyl-D-erythritol-4-phosphate measured for every 5 secs upto 500 secs by spectrophotometry analysis
T2 sequence (P9WNS1 whole entry): T1 sequence (whole entry)
How it was run: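 MtDXR in 50 mM HEPES-NaOH pH 7.5, 100 mM NaCl, 1.5 mM MnCl2, 0.2 mM NADPH and 0.2 mM DXP, started with DXP at 22 °C. A340 read every 5 s for 500 s. Six inhibitor concentrations spanning 0.01–1000. Initial-rate activities relative to the uninhibited reaction were fitted to a Hi/Lo four-parameter curve for IC50.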

Compound | inhibition [1] [%] | MIC [2] [µg/mL] | IC50 [3] [µM]
O=c1oc2cc(-c3ccccc3)cnc2n1CCCP(=O)(O)O | 11 | 256 (≈ 766 µM) | –
CC(=O)N(O)CCCC(=O)O | 0 | – | –
CC(=O)N(O)CCc1c(C(=O)O)noc1C | 41 | > 512 | 151
CC(=O)N(O)CCC1NC(=O)NC1=O (configuration not stated) | 13 | – | –
O=C1NC(=O)C(CCP(=O)(O)O)N1 (configuration not stated) | 8 | – | –
CC(=O)N(O)CCCS(=O)(=O)O | 36 | – | > 100
O=c1oc2cccnc2n1CCCP(=O)(O)O | 11 | – | –
O=C1N[C@H](CCP(=O)(O)O)CO1 | 0 | – | –
CC(=O)N(O)CCCC(=O)NS(C)(=O)=O | 29 | – | –
O=c1oc2cc(Br)cnc2n1CCCP(=O)(O)O | 7 | – | –
CC(=O)N(O)CCCP(=O)(O)OCCc1ccccc1 | 23 | – | –
O=c1cccc(CCP(=O)(O)O)n1O | 61 | > 512 | 53
O=P(O)(O)CCc1ccc(O)c(O)c1 | 78 | > 512 | 41
CC(=O)N(O)CCCc1nnn[nH]1 | 0 | – | –
